Active and inactive are the calls of the source. The calls are words filed in the database; no cut-off is given here. Non-standard residues stand in square brackets, D forms with d. Residues, ends and D or L forms follow the SMILES beside them. pS = N[C@@H](COP(=O)(O)O)C(=O)O
Assays:
[1] = biological target: T1, Breast cancer type 1 susceptibility protein (Homo sapiens, UniProt P38398); test: Binding affinity to BRCA1 by isothermal titration calorimetric assay
Method in brief: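 Direct ITC titration at 25°C. Protein dialyzed three times (2 h each) into 50mM KH2PO4 pH = 7.2; final dialysate used for reference cell and to dissolve peptides. Peptides (100 – 400 μM) in syringe, protein (10 – 20 μM) in cell; 3 μL first injection then 29 × 10 μL every 3 minutes, stirred at 307 rpm. Peptide-into-buffer dilution curves collected; Kd and ΔG, ΔH, ΔS derived.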

[2] = biological target: T1, Breast cancer type 1 susceptibility protein; test: Inhibition of BRCA1 by fluorescence polarization assay
Method in brief: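 Competitive fluorescence polarization assay. Peptides titrated into a mixture of BRCT protein (1000 nM) and fluorescently labeled tetrapeptide (100 nM). Polarization and fluorescence read on a plate reader. IC50 values obtained by non-linear least square fitting.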
Target sequence in this assay (P38398 whole entry): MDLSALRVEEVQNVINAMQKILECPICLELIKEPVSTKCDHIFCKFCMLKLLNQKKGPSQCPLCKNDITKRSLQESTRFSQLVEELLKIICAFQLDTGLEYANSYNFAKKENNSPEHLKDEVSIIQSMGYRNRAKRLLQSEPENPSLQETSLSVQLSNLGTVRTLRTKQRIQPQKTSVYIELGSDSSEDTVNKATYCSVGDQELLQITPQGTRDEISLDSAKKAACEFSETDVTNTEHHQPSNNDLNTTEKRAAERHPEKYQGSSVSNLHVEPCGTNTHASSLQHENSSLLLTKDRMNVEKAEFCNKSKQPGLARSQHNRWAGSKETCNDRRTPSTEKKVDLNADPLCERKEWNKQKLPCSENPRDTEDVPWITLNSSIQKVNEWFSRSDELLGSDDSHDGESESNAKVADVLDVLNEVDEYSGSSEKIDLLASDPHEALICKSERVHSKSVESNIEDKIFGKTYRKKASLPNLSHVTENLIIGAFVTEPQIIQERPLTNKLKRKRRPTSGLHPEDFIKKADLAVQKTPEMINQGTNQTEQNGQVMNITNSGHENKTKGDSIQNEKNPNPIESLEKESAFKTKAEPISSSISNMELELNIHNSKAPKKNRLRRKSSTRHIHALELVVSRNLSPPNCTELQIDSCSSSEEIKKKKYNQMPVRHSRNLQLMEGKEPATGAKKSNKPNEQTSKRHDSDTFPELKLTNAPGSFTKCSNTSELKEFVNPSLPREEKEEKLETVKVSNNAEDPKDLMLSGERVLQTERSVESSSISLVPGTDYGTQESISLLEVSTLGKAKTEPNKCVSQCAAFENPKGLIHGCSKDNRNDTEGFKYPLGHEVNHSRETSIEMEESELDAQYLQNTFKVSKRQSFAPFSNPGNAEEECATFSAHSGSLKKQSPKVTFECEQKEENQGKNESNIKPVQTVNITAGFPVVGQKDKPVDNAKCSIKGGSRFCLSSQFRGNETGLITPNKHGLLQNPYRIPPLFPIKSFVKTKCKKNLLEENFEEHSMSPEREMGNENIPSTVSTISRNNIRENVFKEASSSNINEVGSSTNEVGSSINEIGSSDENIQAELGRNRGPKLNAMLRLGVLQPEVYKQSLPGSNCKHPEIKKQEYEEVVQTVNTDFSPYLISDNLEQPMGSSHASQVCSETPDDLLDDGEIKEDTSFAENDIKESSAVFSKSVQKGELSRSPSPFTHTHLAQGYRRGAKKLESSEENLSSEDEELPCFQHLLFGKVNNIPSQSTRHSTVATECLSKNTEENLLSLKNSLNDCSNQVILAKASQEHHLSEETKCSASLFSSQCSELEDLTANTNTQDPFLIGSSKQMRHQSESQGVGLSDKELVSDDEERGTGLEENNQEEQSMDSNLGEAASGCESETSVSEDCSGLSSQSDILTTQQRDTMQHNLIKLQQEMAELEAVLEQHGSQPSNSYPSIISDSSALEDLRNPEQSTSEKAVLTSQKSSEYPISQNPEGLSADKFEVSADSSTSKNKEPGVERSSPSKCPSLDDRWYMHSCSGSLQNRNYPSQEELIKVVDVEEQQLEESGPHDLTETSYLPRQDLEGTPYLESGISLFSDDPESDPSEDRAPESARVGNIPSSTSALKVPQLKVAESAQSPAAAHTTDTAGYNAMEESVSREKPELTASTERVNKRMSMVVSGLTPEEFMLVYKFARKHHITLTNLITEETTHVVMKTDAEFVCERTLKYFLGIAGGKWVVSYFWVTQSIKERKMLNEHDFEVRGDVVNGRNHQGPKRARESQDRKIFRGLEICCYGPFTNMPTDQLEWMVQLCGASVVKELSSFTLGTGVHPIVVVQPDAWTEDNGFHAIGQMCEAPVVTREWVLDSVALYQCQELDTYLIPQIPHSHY

| Kd [1] [µM] | Activity [1] | Compound | also measured |
| --- | --- | --- | --- |
| 0.44 |  | CC(=O)N[C@@H](CO)C(=O)N[C@@H](CCCNC(=N)N)C(=O)N[C@@H](CO)C(=O)N[C@H](C(=O)N[C@@H](COP(=O)(O)O)C(=O)N1CCC[C@H]1C(=O)N[C@H](C(=O)N[C@@H](Cc1ccccc1)C(=O)N[C@@H](CC(N)=O)C(=O)N[C@@H](CCCCN)C(N)=O)[C@@H](C)O)[C@@H](C)O |  |
| 0.41 |  | CC[C@H](C)[C@H](N)C(=O)N[C@@H](CO)C(=O)N[C@@H](CCCNC(=N)N)C(=O)N[C@@H](CO)C(=O)N[C@H](C(=O)N[C@@H](COP(=O)(O)O)C(=O)N1CCC[C@H]1C(=O)N[C@H](C(=O)N[C@@H](Cc1ccccc1)C(=O)N[C@@H](CC(N)=O)C(=O)N[C@@H](CCCCN)C(=O)N[C@@H](CCC(N)=O)C(=O)N[C@H](C(=O)O)[C@@H](C)O)[C@@H](C)O)[C@@H](C)O |  |
|  |  | CC(=O)N[C@@H](CCC(=O)O)C(=O)N1CCC[C@H]1C(=O)N[C@H](C(=O)N[C@@H](Cc1ccccc1)C(N)=O)[C@@H](C)O (Ac-EPTF-NH2) | IC50 [2]: > 250 µM |
|  | Active | CC(=O)N[C@@H](COP(=O)(O)O)C(=O)N1CCC[C@H]1C(=O)N[C@H](C(=O)N[C@@H](Cc1ccccc1)C(N)=O)[C@@H](C)O (Ac-[pS]PTF-NH2) |  |
|  | Active | CC(=O)N[C@@H](COP(=O)(O)O)C(=O)N1CCC[C@H]1C(=O)N[C@H](C(=O)N[C@@H](Cc1ccccc1)C(N)=O)C(C)C (Ac-[pS]PVF-NH2) |  |
|  | Active | CC(=O)N[C@@H](COP(=O)(O)O)C(=O)N1CCC[C@H]1C(=O)N[C@H](C(=O)N[C@@H](Cc1ccccc1)C(=O)O)C(C)C (Ac-[pS]PVF-OH) |  |

Reference: ChEMBL document CHEMBL1781980, “Structure-activity relationship studies to probe the phosphoprotein binding site on the carboxy terminal domains of the breast cancer susceptibility gene 1” (J Med Chem, 2011)
